We go through one compound from ChEMBL document CHEMBL4024770, “Augmentation of Anticancer Drug Efficacy in Murine Hepatocellular Carcinoma Cells by a Peripherally Acting Competitive N-Methyl-d-aspartate (NMDA) Receptor Antagonist” (J Med Chem, 2017).

The IC50 is the concentration at which inhibition is half-maximal. As a reminder, the Ki is a dissociation constant, usually derived from enzyme kinetics or from competition with a known ligand.

The nature of data set [1]: Displacement of [3H]-KA from KA receptor in Sprague-Dawley rat brain synaptosomes after 60 mins by scintillation counting method. Type of data set: subcellular. Background: In a radioligand displacement assay an active substance lowers the binding of a labelled ligand.
For data set [2], the target named is Glutamate receptor ionotropic, kainate 2 (Rattus norvegicus, UniProt P42260). Briefly: Displacement of [3H]-KA from recombinant homomeric rat GluK2 (V,C,R)a receptor expressed in baculovirus infected Sf9 insect cell membranes by scintillation counting method.
Glutamate receptor ionotropic, kainate 2, sequence (P42260 whole entry): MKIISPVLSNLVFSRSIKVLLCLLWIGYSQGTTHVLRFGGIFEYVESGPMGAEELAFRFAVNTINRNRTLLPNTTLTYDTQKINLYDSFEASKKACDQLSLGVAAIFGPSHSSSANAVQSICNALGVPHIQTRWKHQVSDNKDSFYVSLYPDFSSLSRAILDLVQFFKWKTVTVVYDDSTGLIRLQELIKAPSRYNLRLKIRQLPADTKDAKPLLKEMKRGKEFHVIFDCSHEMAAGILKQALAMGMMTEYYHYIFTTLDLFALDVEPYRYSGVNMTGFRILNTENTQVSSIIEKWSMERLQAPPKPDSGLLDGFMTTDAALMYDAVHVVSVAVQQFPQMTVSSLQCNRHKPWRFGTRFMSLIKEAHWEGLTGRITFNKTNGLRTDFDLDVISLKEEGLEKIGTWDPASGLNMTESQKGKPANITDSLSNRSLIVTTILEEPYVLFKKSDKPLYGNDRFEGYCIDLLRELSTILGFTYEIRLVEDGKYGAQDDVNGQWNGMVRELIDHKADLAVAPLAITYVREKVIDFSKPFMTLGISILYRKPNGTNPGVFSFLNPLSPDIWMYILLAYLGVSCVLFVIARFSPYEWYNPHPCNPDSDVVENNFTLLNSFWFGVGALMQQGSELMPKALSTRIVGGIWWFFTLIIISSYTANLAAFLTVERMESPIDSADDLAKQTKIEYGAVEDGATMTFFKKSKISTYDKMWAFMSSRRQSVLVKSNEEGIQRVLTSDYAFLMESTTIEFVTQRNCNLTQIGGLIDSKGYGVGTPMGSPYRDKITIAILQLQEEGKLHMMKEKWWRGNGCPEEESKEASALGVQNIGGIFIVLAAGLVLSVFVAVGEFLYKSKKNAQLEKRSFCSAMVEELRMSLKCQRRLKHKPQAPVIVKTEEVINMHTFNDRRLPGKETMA
Data set [3] deals with Glutamate NMDA receptor; Grin1/Grin2a (Rattus norvegicus, UniProt P35439+Q00959). The experiment in a line: Antagonist activity at recombinant rat GluN1a/GluN2A expressed in Xenopus laevis oocytes assessed as inhibition of glycine/glutamate-mediated current responses by two-electrode voltage clamp method. Format: cell-based. The essentials: (§1)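 Xenopus oocytes were injected with rat GluN1 and GluN2A–D cRNA (1:2) and recorded 2–6 days later by TEVC at room temperature, −40 mV, in Ba2+-containing recording solution, pH 7.4. Currents were evoked by 100 μM glycine plus glutamate at 2–3× EC50: 10 μM for GluN2A, 3 μM for GluN2B and GluN2C, 1 μM for GluN2D. IC50 from Hill fits per oocyte; Ki estimated.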
Glutamate NMDA receptor; Grin1/Grin2a, sequence (Q00959 whole entry, other chains not shown): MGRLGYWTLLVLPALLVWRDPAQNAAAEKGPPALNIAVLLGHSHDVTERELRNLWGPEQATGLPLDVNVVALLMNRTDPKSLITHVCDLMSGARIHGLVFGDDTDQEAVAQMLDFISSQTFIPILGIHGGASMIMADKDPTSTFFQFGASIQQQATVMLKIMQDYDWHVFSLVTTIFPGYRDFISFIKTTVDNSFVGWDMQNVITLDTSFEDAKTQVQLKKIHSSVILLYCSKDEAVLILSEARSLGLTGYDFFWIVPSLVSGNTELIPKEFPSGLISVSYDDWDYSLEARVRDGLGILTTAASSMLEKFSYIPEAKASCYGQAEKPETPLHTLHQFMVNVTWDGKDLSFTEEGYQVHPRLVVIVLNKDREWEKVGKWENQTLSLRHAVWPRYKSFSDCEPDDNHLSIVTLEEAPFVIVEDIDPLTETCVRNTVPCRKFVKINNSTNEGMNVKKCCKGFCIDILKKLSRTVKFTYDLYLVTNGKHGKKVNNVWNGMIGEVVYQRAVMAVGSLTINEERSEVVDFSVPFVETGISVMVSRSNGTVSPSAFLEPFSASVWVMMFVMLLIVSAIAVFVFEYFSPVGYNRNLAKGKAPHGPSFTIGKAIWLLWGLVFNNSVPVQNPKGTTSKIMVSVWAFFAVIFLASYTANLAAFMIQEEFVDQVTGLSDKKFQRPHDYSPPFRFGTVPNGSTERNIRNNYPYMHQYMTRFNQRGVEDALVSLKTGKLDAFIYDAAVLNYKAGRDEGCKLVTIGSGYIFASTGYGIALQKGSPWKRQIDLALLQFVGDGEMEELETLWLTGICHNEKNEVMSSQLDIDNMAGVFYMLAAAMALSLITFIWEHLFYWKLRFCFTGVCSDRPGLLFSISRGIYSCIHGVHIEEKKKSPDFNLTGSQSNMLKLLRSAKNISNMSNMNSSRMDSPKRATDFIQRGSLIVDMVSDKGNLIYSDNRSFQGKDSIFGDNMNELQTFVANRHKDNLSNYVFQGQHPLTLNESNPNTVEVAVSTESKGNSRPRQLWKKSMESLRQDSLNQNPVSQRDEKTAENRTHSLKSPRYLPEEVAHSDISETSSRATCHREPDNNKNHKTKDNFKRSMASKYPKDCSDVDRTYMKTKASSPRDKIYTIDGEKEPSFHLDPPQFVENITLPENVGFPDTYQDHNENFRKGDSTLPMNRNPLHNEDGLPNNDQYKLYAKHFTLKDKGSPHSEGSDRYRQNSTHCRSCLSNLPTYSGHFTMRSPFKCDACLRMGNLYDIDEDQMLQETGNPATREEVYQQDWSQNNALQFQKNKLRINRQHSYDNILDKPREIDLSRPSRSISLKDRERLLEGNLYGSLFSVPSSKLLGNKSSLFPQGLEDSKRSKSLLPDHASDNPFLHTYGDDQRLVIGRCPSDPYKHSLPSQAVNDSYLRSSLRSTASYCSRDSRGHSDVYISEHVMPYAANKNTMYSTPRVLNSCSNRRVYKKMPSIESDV
In general terms: Two-electrode voltage clamp is typically applied to oocytes expressing channels or transporters.

The target in data set [4] is Glutamate NMDA receptor; Grin1/Grin2b (Rattus norvegicus, UniProt P35439+Q00960). The experiment in a line: Antagonist activity at recombinant rat GluN1a/GluN2B expressed in Xenopus laevis oocytes assessed as inhibition of glycine/glutamate-mediated current responses by two-electrode voltage clamp method. Type of data set: cell-based. A digest of the protocol: as §1
Glutamate NMDA receptor; Grin1/Grin2b, sequence (Q00960 whole entry, other chains not shown): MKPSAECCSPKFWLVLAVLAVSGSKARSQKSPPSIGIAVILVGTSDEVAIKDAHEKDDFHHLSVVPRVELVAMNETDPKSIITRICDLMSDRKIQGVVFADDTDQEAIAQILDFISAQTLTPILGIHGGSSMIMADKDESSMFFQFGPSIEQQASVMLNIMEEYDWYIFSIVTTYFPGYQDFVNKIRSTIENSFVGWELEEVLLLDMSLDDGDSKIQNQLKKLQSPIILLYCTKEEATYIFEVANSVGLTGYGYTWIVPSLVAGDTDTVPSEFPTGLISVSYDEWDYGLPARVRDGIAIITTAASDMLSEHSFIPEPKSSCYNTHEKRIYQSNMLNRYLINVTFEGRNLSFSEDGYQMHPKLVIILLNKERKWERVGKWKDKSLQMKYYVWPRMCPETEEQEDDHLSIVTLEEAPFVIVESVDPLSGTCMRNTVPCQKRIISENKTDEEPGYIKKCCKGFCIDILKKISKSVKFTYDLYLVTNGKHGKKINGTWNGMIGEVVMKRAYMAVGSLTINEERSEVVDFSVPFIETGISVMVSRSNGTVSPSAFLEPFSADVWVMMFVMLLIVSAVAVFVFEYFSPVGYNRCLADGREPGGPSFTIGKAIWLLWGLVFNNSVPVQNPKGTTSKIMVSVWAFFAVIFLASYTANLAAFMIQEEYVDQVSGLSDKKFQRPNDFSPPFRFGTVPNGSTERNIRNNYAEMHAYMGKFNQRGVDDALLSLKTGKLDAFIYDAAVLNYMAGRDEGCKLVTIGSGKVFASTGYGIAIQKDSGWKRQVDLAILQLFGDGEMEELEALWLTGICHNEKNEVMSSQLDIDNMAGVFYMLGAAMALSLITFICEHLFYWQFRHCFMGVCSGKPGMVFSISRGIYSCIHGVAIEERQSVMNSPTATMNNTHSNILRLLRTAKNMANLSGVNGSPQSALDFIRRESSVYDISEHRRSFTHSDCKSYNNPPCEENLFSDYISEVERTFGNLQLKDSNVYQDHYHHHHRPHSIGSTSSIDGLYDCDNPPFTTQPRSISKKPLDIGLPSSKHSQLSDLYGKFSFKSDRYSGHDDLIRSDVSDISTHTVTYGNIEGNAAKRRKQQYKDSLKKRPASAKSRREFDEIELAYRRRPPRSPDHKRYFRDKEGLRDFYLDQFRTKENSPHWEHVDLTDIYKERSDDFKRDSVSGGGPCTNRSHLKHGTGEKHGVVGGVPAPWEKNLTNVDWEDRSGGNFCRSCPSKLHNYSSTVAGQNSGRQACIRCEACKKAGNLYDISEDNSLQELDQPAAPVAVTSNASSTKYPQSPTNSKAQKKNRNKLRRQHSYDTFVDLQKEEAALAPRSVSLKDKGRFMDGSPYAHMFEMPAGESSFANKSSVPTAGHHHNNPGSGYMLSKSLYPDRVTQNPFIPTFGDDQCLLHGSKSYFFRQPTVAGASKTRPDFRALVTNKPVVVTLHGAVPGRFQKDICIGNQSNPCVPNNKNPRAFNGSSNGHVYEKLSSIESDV

Data set [5] concerns the target Glutamate NMDA receptor; Grin1/Grin2c (Rattus norvegicus, UniProt P35439+Q00961). The experiment in a line: Antagonist activity at recombinant rat GluN1a/GluN2C expressed in Xenopus laevis oocytes assessed as inhibition of glycine/glutamate-mediated current responses by two-electrode voltage clamp method. Format: cell-based. The essentials:
as §1

In a further data set the test system is Plasma. The experiment in a line: AUC (0 to 240 mins) in mouse plasma at 10 mg/kg, ip administered as bolus dose by LC-MS/MS analysis. Type of data set: ADME, organism-based. Set-up: time < 4 hr, dose 10 mg/kg, route intraperitoneal. The settings on record: in vivo, 4 h. A digest of the protocol: (§2)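 Adult male mice (25 ± 5 g) given a single 10 mg/kg i.p. bolus, prepared as a 5.0 mM solution in 0.9% NaCl. Animals were decapitated at five time points between 10 and 240 min. Plasma was precipitated with acetonitrile containing internal standard. Brain and liver were homogenized in water (1:3) and precipitated the same way. Analysis by LC-MS/MS, with AUC0–240, Cmax, tmax, t½β and liver/plasma ratio derived from the concentration-time data.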

Another data set relates to Liver. Briefly: Elimination half life in mouse liver at 10 mg/kg, ip administered as bolus dose by LC-MS/MS analysis. Type of data set: ADME, organism-based. The settings on record: in vivo. The essentials: as §2
Data set [6] relates to Mus musculus. Briefly: Toxicity in mouse assessed as behavioral changes at 10 mg/kg, ip administered as bolus dose. As to conditions: in vivo. Format: organism-based.
The species entered for data set [7] is Mus musculus. Briefly: Antagonist activity at NMDA receptor in Nras driven p53 deficient mouse HCC cell membranes assessed as inhibition of NMDA-induced intracellular Ca2+ transients at 25 to 40 uM […] by fluo-4AM dye-based fluorescence assay. A digest of the protocol:
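Mouse HCC cells were loaded with Fluo-4-AM (5 μM, 45 min), then washed out for 20 min in HEPES-buffered saline, pH 7.4. Ca2+ transients were evoked by 15 s applications of 150 μM NMDA via fast perfusion. This was done alone or with antagonist at 25 or […] μM, imaged at 495 nm excitation. Data were scored as % responding, mean ± SEM, n=5.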

The species named for data set [8] is Mus musculus. Briefly: Antagonist activity at NMDA receptor in Nras driven p53 deficient mouse HCC cell membranes assessed as PGE2 levels at 100 uM after 24 hrs by LC-MS/MS method relative to control. Set-up: scale not given: the % may be the effect or the level left. A digest of the protocol: (§3)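 Nras-driven p53−/− mouse HCC cells in DMEM/10% FBS were incubated 24 h with or without 100 μM compound. This was done without LPS and with LPS (2.5 μg/mL) in the growth medium. Cells were washed with ice-cold HBSS and lysed in acetonitrile on ice. PGE2 in the lysates was quantified by LC-MS/MS and expressed as % of control. Mean ± SEM, n=3; one-way ANOVA/Tukey.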

The species entered for data set [9] is Mus musculus. Briefly: Antagonist activity at NMDA receptor in Nras driven p53 deficient mouse HCC cell membranes assessed as LPS-stimulated PGE2 levels at 100 uM after 24 hrs by LC-MS/MS method (reference value: 162 +/- 7%). Set-up: scale not given: the % may be the effect or the level left. A digest of the protocol: as §3
Data set [10] is filed under the species Mus musculus. The experiment in a line: Antagonist activity at NMDA receptor in Nras driven p53 deficient mouse HCC cell membranes assessed as Abcc4 protein expression levels at 10 uM by […] analysis relative to control. Set-up: scale not given: the % may be the effect or the level left. The essentials: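 Mouse Nras-driven p53−/− HCC cells in DMEM with 10% FBS, exposed 48 h with or without 10 μM antagonist, washed, pelleted and snap-frozen. Crude membrane fraction isolated. 50 μg protein reduced, alkylated, precipitated, then Lys-C digested (3 h, rt) and trypsin digested (1:100, 37°C, 16 h). One unique peptide per transporter quantified by multiplexed SRM/MRM LC-MS/MS against stable isotope-labelled standards. Unpaired two-tailed t-test versus control, n=4.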

Data set [11] is filed under the species Mus musculus. The experiment in a line: Antagonist activity at NMDA receptor in Nras driven p53 deficient mouse HCC cell membranes assessed as decrease in Abcb1 protein expression levels by measuring [3H]-digoxin accumulation at 10 uM preincubated for 24 hrs followed by compound wash out and addition of [3H]-digoxin measured after 30 mins by scintillation counting method relative to control. More on the design: scale not given: the % may be the effect or the level left. The essentials:
(§4)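 Nras p53−/− HCC cells (1 × 10⁵/well) were pretreated 24 h with or without 10 μM. They were then washed 3× in warm HBSS (choline chloride, pH 7.4) and incubated at 37 °C with probe in HBSS. Incubation was 30 min for [3H]-digoxin, 20 μM fluorescein or 10 μM sorafenib, and 5 min for [14C]-L-leucine or [14C]-D-glucose. Cells were washed ice-cold and lysed in 0.1 M NaOH. Read-out was scintillation, fluorescence or LC-MS/MS, normalized to protein.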

The species named for data set [12] is Mus musculus. The experiment in a line: Antagonist activity at NMDA receptor in Nras driven p53 deficient mouse HCC cell membranes assessed as decrease in Abcc1 to 5 protein expression levels by measuring fluorescein accumulation at 10 uM preincubated for 24 hrs followed by compound wash out and addition of fluorescein measured after 30 mins by fluorescence assay relative to control. More on the design: scale not given: the % may be the effect or the level left. A digest of the protocol:
as §4

For data set [13], the species on record is Mus musculus. Briefly: Antagonist activity at NMDA receptor in Nras driven p53 deficient mouse HCC cell membranes assessed as decrease in Slc7a5 protein expression levels by measuring [14C]-L-leucine accumulation at 10 uM preincubated for 24 hrs followed by compound wash out and addition of [14C]-L-leucine measured after 5 mins by scintillation counting method relative to control. Set-up: scale not given: the % may be the effect or the level left. The essentials:
as §4

The species named for data set [14] is Mus musculus. Briefly: Antagonist activity at NMDA receptor in Nras driven p53 deficient mouse HCC cell membranes assessed as potentiation of 1 uM sorafenib-mediated antiproliferative activity by measuring cell viability at 100 uM after 72 hrs by resazurin assay (reference value: […] +/- […]%). (In general: The colour change of resazurin is a common sign of viable cells or microbes.)

The species entered for data set [15] is Mus musculus. Briefly: Antagonist activity at NMDA receptor in Nras driven p53 deficient mouse HCC cell membranes assessed as potentiation of 2.5 uM sorafenib-mediated antiproliferative activity by measuring cell viability at 100 uM after 72 hrs by resazurin assay (reference value: […] +/- […]%).

Activity calls are given as the source filed them. The rule behind the calls is not given here. Bounds are passed on as bounds.

Glutamate NMDA receptor; Grin1/Grin2c, sequence (Q00961 whole entry, other chains not shown): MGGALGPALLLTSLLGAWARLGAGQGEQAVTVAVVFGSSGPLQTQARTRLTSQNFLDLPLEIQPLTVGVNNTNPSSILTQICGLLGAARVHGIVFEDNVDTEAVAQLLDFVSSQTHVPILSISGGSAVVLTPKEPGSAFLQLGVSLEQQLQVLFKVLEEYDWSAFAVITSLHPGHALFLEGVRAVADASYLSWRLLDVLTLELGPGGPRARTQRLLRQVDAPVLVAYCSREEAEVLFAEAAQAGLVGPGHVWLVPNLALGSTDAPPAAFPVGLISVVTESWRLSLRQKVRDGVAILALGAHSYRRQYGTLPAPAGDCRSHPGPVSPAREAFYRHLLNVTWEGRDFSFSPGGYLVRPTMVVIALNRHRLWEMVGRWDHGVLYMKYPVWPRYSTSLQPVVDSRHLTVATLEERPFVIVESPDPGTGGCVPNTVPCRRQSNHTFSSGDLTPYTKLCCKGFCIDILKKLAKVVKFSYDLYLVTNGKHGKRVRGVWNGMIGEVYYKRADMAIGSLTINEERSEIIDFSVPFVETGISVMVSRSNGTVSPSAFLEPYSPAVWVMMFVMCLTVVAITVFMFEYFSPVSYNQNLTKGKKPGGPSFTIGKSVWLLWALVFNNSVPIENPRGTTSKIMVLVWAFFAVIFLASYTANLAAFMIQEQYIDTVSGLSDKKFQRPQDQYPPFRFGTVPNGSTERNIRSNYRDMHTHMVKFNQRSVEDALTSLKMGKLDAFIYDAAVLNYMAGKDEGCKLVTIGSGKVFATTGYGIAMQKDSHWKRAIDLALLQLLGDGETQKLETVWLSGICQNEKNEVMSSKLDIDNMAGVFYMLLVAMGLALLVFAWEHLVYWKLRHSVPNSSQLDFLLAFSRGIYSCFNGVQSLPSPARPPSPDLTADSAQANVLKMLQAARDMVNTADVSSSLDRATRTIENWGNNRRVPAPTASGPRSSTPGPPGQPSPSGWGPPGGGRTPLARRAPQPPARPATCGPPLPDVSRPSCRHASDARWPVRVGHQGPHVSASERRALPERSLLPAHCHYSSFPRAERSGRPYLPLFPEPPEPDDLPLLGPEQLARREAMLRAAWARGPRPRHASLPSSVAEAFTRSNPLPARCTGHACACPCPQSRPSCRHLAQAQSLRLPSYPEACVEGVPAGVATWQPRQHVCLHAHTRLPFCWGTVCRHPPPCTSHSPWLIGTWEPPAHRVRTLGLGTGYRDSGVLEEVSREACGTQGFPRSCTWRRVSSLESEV

Regarding `Cl.O=C(O)c1cc([C@H]2CCN[C@@H]2C(=O)O)ccc1Cl`, the concentration for half-maximal inhibition (IC50) in data set [1] is > 100 µM; in [3] it was 15 µM; in [4], 29 µM; in data set [5], 110 µM. Also, the inhibitory constant (Ki) in data set [2] was > 100 µM; in data set [3], 4.7 µM; in data set [4] it was 10 µM; in data set [5], 24 µM. In the data set with Plasma, this compound showed an AUC of 3020 nmol·min/g. The “beta t1/2” value in the data set on Liver is listed as 36 min. Also, the Activity entry with Mus musculus [6] is “Non-Toxic”; in the data set listed under Mus musculus [8] it was 48%; in the data set filed under Mus musculus [9], 96%; in the data set listed under Mus musculus [10] it was 14%; in the data set listed under Mus musculus [11] it was 149%; in the data set listed under Mus musculus [12], 201%. The Activity in the data set filed under Mus musculus [13] was found to be 81%; in the data set listed under Mus musculus [14] it was 33%; in the data set listed under Mus musculus [15], 30%. In addition, the inhibition entry in the data set filed under Mus musculus [7] is “Active”.
